Experimental data taken from ChEMBL document CHEMBL1938337, “Discovery of novel, potent, and selective inhibitors of 3-phosphoinositide-dependent kinase (PDK1)” (J Med Chem, 2011).
Values after ≈ are worked out from the molar mass of the structure shown.

Key:
[1] = target: Serine/threonine-protein kinase pim-2 (Homo sapiens) (UniProt Q9P1W9); assay: Inhibition of PIM2 at 1 uM
[2] = target: Vascular endothelial growth factor receptor 2 (Homo sapiens) (UniProt P35968); assay: Inhibition of KDR at 1 uM
[3] = target: T1, Serine/threonine-protein kinase Sgk1 (Homo sapiens) (UniProt O00141); assay: Inhibition of SGK at 1 uM
T1 sequence (whole entry): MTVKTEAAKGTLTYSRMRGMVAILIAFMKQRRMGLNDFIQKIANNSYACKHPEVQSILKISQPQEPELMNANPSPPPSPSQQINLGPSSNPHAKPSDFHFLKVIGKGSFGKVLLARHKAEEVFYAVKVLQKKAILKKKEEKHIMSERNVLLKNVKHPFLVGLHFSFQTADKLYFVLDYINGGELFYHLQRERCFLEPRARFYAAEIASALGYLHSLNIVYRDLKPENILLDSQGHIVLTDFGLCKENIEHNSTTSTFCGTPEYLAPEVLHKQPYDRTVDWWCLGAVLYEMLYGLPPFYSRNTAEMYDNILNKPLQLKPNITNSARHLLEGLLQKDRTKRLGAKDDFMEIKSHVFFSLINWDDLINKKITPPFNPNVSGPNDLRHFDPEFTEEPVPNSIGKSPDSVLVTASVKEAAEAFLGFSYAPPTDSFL

[4] = Inhibition of p38 at 1 uM
[5] = target: T2, Serine/threonine-protein kinase 3 (Homo sapiens) (UniProt Q13188); assay: Inhibition of STK3 at 1 uM
T2 sequence (whole entry): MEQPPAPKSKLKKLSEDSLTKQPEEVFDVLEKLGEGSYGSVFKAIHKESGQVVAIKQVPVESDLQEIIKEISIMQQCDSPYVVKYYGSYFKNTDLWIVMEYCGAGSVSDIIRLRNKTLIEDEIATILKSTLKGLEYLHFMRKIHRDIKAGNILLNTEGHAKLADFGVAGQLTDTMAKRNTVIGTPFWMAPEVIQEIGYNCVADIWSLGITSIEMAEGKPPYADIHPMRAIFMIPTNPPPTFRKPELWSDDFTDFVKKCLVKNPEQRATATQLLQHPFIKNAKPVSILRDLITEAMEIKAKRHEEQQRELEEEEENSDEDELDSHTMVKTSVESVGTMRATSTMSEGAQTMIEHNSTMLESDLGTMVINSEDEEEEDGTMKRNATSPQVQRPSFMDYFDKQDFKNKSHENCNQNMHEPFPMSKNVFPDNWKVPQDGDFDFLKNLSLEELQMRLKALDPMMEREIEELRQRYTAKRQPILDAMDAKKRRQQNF

[6] = target: Glycogen synthase kinase-3 beta (Homo sapiens, UniProt P49841); assay: Inhibition of GSK3B at 1 uM
[7] = target: T3, 3-phosphoinositide-dependent protein kinase 1 (Homo sapiens, UniProt O15530); assay: Inhibition of PDK1-mediated AKT1 phosphorylation at T308 in human SKOV3 cells after 2 hrs by ELISA; type: cell-based, SK-OV-3
T3 sequence (O15530 whole entry): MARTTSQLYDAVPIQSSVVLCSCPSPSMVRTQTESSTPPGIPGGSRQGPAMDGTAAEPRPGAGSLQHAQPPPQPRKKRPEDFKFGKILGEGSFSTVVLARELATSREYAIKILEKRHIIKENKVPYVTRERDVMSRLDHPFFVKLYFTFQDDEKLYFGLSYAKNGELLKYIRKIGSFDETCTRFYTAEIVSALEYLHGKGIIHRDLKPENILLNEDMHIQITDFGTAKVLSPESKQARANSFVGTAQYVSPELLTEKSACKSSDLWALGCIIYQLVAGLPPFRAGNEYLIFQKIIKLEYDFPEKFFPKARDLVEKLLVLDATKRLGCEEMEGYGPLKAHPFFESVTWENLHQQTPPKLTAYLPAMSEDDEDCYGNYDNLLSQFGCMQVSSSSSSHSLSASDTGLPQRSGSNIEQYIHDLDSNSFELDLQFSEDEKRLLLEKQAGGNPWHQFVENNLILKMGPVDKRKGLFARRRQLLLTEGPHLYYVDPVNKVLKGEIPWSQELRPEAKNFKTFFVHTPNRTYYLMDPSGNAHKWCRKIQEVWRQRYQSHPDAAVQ
In short: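 Cells seeded at 50,000 per well and left to adhere overnight. Inhibitor was added as a 3-fold serial dilution from 0.0169 nM to 10 μM for 2 h, then cells were lysed. Lysates were tested in a commercial pAKT-T308 sandwich ELISA per the kit protocol. IC50 from duplicates, each run repeated at least twice.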

[8] = target: Myosin light chain kinase 2, skeletal/cardiac muscle (Homo sapiens) (UniProt Q9H1R3); assay: Inhibition of MYLK2 at 1 uM
[9] = target: Fibroblast growth factor receptor 1 (Homo sapiens) (UniProt P11362); assay: Inhibition of FGFR1 at 1 uM
[10] = target: T4, Aurora kinase A (Homo sapiens) (UniProt O14965); assay: Inhibition of STK6 at 1 uM
T4 sequence (whole entry): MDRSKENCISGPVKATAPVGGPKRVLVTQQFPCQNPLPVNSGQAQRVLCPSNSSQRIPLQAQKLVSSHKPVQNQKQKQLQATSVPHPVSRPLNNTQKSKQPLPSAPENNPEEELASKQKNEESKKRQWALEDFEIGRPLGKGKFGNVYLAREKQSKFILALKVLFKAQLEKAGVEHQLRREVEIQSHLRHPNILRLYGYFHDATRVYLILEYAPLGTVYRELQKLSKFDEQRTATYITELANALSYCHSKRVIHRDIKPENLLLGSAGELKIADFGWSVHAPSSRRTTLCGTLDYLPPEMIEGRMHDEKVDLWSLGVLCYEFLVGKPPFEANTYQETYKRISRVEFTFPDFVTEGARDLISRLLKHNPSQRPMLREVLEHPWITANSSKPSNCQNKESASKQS

[11] = Inhibition of PRKCB2 at 1 uM
[12] = Solubility of the compound at pH 6.5; type: physicochemical; conditions: buffer
[13] = target: Rho-associated protein kinase 1 (Homo sapiens) (UniProt Q13464); assay: Inhibition of ROCK1 at 1 uM
[14] = test system: A549; assay: Antiproliferative activity against human A549 cells after 72 hrs by resazurin reduction assay; type: functional, cell-based; conditions: A549, 72 h
In short: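 Cells seeded at 3,000 per well, left to adhere overnight, then given inhibitor as a 3-fold serial dilution from 0.0169 nM to 10 μM. After 72 h, 250 μg/mL resazurin was added, followed by 6 h more at 37 °C. Fluorescence was read at ex 560 / em 590 nm.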

[15] = target: Serine/threonine-protein kinase mTOR (Homo sapiens, UniProt P42345); assay: Inhibition of GST-tagged mTOR assessed as phosphorylation at Thr46 in GFP-4E-BP1 substrate by TR-FRET assay
In short: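 GST-tagged mTOR (aa 1360-2549) at 1 nM, with 0.4 μM GFP-4E-BP1 and 40 μM ATP. Buffer: 50 mM Hepes pH 7.4, 10 mM MgCl2, 1 mM EGTA, 0.01% Tween-20, at about 22 °C. A terbium anti-phospho-Thr46 antibody was added at the end, and the read-out was TR-FRET. Duplicate data fitted by nonlinear regression. Concentrations are final.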

Rho-associated protein kinase 1 (Homo sapiens), sequence (Q13464 2-1354 limits assumed): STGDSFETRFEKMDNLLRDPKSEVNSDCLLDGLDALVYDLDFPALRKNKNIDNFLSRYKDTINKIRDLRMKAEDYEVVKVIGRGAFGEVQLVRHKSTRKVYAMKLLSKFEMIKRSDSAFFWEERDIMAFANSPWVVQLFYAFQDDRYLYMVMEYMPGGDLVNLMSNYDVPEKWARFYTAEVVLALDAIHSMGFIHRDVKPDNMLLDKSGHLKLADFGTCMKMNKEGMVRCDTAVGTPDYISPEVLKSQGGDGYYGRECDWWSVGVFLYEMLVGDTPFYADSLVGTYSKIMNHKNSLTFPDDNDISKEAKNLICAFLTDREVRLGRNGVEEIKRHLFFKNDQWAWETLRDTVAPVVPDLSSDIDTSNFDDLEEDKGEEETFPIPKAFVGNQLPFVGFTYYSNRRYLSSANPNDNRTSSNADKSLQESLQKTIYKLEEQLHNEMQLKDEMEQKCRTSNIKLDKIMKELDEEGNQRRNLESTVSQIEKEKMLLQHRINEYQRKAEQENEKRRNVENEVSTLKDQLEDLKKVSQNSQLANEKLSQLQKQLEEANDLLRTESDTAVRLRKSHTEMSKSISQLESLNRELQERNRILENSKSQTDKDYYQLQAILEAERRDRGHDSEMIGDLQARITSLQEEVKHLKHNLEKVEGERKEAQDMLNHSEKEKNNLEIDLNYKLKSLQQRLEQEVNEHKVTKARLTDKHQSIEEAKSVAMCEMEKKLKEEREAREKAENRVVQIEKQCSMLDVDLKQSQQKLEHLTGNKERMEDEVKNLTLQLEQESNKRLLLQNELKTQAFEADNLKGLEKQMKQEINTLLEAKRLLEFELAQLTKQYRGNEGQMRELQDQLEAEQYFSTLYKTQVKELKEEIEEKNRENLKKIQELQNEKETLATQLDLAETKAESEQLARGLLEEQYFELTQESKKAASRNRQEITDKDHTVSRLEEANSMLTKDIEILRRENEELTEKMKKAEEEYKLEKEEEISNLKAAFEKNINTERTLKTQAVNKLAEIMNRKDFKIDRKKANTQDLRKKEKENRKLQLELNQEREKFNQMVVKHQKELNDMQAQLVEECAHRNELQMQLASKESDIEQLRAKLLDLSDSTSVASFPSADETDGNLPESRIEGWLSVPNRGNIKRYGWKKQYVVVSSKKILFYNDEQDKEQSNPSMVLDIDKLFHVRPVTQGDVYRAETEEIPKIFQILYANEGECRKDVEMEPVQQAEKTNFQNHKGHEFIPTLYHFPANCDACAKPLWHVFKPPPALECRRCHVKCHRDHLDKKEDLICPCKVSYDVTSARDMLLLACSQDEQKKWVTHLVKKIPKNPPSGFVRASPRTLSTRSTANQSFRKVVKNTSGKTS
Glycogen synthase kinase-3 beta, sequence (P49841 whole entry, looked up): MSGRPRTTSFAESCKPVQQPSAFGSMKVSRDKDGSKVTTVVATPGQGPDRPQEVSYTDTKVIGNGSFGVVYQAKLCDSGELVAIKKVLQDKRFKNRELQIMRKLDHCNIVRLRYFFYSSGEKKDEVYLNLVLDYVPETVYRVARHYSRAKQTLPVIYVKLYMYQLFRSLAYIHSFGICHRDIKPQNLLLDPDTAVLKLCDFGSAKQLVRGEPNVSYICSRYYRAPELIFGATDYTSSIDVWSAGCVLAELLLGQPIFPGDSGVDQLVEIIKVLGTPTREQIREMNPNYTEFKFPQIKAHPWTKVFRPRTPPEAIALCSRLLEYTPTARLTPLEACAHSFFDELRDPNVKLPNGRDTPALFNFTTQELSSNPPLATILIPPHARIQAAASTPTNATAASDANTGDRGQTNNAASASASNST
Serine/threonine-protein kinase pim-2 (Homo sapiens), sequence (Q9P1W9 whole entry, looked up): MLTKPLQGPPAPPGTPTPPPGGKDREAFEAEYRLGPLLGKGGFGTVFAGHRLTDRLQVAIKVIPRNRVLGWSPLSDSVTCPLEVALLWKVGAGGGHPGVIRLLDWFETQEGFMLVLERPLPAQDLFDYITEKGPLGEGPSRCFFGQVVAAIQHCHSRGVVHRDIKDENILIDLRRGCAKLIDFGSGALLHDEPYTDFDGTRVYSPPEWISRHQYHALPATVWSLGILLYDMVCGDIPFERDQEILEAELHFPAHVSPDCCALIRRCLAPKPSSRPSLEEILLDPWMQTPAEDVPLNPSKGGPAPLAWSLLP
Myosin light chain kinase 2, skeletal/cardiac muscle (Homo sapiens), sequence (Q9H1R3 whole entry): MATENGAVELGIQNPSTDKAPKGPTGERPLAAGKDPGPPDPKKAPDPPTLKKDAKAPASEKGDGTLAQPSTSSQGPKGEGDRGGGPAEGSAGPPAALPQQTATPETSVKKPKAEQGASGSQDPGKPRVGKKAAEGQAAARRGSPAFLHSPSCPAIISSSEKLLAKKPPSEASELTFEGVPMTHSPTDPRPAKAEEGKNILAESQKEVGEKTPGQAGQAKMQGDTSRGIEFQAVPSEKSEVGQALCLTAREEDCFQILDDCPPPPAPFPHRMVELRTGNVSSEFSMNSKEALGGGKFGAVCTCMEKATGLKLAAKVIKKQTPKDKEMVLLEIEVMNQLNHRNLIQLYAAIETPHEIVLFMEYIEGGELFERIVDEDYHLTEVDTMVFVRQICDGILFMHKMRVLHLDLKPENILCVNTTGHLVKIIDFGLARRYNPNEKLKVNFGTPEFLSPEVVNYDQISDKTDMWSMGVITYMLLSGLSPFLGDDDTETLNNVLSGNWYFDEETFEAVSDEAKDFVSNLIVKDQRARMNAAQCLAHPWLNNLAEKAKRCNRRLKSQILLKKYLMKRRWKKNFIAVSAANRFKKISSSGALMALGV
Fibroblast growth factor receptor 1 (Homo sapiens), sequence (P11362 22-822 limits assumed): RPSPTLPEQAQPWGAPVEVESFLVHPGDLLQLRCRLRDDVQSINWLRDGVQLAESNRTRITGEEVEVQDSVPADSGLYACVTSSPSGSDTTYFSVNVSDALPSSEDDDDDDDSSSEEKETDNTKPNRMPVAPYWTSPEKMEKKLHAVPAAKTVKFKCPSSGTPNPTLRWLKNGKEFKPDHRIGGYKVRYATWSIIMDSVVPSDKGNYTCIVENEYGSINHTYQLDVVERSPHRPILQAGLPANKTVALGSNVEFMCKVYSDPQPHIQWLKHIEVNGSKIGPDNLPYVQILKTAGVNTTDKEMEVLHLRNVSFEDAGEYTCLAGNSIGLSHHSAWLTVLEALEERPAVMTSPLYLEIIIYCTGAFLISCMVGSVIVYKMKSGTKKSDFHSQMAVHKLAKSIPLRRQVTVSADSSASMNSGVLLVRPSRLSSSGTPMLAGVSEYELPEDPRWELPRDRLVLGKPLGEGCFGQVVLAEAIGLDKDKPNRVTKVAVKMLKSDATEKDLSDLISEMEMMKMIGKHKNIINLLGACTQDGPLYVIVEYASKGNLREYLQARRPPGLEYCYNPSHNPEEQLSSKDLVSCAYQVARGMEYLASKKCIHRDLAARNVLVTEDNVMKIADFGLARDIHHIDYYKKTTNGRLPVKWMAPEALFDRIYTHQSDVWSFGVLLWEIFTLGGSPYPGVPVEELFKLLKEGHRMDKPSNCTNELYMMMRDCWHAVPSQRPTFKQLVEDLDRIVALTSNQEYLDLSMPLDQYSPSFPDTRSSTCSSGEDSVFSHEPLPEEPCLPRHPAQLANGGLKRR
Vascular endothelial growth factor receptor 2 (Homo sapiens), sequence (P35968 whole entry): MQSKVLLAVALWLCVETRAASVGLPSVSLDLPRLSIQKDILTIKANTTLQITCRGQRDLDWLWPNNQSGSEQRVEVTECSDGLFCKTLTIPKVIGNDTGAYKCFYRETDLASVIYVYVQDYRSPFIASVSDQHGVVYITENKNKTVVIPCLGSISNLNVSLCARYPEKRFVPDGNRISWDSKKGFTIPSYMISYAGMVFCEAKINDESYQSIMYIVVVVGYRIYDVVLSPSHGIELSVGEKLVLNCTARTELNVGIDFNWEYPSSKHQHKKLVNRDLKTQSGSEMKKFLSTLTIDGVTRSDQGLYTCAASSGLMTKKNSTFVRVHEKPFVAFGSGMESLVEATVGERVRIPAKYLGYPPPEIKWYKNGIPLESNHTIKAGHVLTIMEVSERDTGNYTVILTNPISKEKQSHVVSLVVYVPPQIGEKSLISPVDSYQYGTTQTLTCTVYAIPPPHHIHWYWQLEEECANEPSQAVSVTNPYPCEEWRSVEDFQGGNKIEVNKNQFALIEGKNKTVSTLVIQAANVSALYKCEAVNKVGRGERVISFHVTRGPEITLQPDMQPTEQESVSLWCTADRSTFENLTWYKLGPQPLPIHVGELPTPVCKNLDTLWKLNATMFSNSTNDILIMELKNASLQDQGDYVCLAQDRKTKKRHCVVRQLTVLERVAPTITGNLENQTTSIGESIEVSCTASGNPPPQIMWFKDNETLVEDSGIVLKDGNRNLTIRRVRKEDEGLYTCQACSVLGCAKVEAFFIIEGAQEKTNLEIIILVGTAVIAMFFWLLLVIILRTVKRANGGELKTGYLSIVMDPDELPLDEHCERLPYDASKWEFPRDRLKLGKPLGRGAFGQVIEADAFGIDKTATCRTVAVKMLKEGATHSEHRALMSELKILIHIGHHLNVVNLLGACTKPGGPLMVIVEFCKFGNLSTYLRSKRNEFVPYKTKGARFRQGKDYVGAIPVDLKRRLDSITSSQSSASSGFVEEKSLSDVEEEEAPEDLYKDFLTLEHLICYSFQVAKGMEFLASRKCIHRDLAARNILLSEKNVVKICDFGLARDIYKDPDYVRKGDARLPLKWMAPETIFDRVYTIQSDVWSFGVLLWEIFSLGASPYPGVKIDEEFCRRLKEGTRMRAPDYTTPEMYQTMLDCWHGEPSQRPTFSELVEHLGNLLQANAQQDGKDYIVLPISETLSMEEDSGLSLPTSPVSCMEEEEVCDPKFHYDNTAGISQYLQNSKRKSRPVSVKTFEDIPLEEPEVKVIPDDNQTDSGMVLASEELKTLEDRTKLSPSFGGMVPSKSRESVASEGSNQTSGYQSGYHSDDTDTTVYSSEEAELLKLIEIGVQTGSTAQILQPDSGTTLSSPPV

inhibition [1] | inhibition [2] | inhibition [3] | inhibition [4] | inhibition [5] | inhibition [6] | IC50 [7] | inhibition [8] | inhibition [9] | inhibition [10] | inhibition [11] | solubility [12] | inhibition [13] | EC50 [14] | Ki [15] | SMILES
9% | 49% | 48% | 6% | 13% | 66% | 70 nM | 3% | 17% | 81% | 14% | 290 µM (≈ 142 µg/mL) | 4% | 1800 nM | 2800 nM | CC(C)n1cc(C(=O)c2cncc(N[C@@H]3CCN(C=O)[C@@H]3c3ccc(F)cc3)n2)c2c(N)ncnc21
-2% | 34% | 30% | 0% | 0% | 42% | 200 nM | -2% | 6% | 54% | 1% | 510 µM (≈ 247 µg/mL) | -5% | 5200 nM | 3900 nM | CC(=O)N1CC[C@@H](Nc2cncc(C(=O)c3cn(C(C)C)c4ncnc(N)c34)n2)[C@H]1c1ccccc1
7% | 51% | 61% | -1% | 12% | 76% | 70 nM | -8% | 7% | 80% | 15% | 390 µM (≈ 196 µg/mL) | 5% | 2200 nM | 2600 nM | CC(=O)N1CC[C@@H](Nc2cncc(C(=O)c3cn(C(C)C)c4ncnc(N)c34)n2)[C@H]1c1ccc(F)cc1
